Measured values: ChEMBL document CHEMBL3232844, “Synthesis and structure activity relationships of schweinfurthin indoles” (2014)

What was measured:
Format in all cases: functional
RPMI-8226 = assay: Cytotoxicity against human RPMI8226 cells; details: for CC50: read-out: pLC50 (the source's name) (converted); for TGI: read-out: pTGI (converted)
How it was run: (§1)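 Tested in a 60-cell-line human tumor panel screen; the read-out is growth inhibition, reported as GI50 for each cell line.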

NCI-H322M = assay: Cytotoxicity against human NCI-H322M cells; details: for CC50: read-out: pLC50 (the source's name) (converted); for TGI: read-out: pTGI (converted); how it was run: as §1
[1] = Cytotoxicity against human UO31 cells; details: for GI50 / LC50: UO-31; for TGI: UO-31, read-out: pTGI (converted)
How it was run: (§2)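 Cell line run as part of the 60-cell-line screening panel; growth inhibition was reported as a GI50 for each line.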

SNB-19 = assay: Cytotoxicity against human SNB19 cells; details: for CC50: read-out: pLC50 (the source's name) (converted); for TGI: read-out: pTGI (converted); how it was run: as §1
U-251 = assay: Cytotoxicity against human U251 cells; details: for CC50: read-out: pLC50 (the source's name) (converted); for TGI: read-out: pTGI (converted); how it was run: as §2
ACHN = assay: Cytotoxicity against human ACHN cells; details: for TGI: read-out: pTGI (converted); how it was run: as §1
HOP-92 = assay: Cytotoxicity against human HOP92 cells; details: for CC50: read-out: pLC50 (the source's name) (converted); for TGI: read-out: pTGI (converted); how it was run: as §1
[2] = Cytotoxicity against human EKVX cells; details: for CC50: read-out: pLC50 (the source's name) (converted); for TGI: read-out: pTGI (converted); how it was run: as §1
A498 = assay: Cytotoxicity against human A498 cells; details: for CC50: read-out: pLC50 (the source's name) (converted); for TGI: read-out: pTGI (converted); how it was run: as §1
A549 = assay: Cytotoxicity against human A549 cells; details: for CC50: read-out: pLC50 (the source's name) (converted); for TGI: read-out: pTGI (converted); how it was run: as §1
Malme-3M = assay: Cytotoxicity against human MALME-3M cells; details: for CC50: read-out: pLC50 (the source's name) (converted); for TGI: read-out: pTGI (converted); how it was run: as §1
[3] = Cytotoxicity against human OVCAR5 cells; details: for GI50: OVCAR-5; for CC50: OVCAR-5, read-out: pLC50 (the source's name) (converted); for TGI: OVCAR-5, read-out: pTGI (converted); how it was run: as §1
NCI-H522 = assay: Cytotoxicity against human NCI-H522 cells; details: for CC50: read-out: pLC50 (the source's name) (converted); for TGI: read-out: pTGI (converted); how it was run: as §1
SN12C = assay: Cytotoxicity against human SN12C cells; details: for TGI: read-out: pTGI (converted); how it was run: as §1
[4] = Cytotoxicity against human Hs578T cells; details: Hs-578T; for TGI: read-out: pTGI (converted); how it was run: as §1
SW-620 = assay: Cytotoxicity against human SW620 cells; details: for CC50: read-out: pLC50 (the source's name) (converted); for TGI: read-out: pTGI (converted); how it was run: as §2
SK-MEL-28 = assay: Cytotoxicity against human SK-MEL-28 cells; details: for TGI: read-out: pTGI (converted); for CC50: read-out: pLC50 (the source's name) (converted); how it was run: as §1

SMILES: COc1cc(/C=C/c2cc(O)c3c(C/C=C(\C)CCC=C(C)C)c[nH]c3c2)cc2c1O[C@]1(C)CC[C@@H](O)C(C)(C)[C@H]1C2
- GI50 (RPMI-8226): 0.158 µM
- CC50 (RPMI-8226): > 100 µM
- TGI (RPMI-8226): 1.66 µM
- GI50 (NCI-H322M): 60.3 µM
- CC50 (NCI-H322M): > 100 µM
- TGI (NCI-H322M): > 100 µM
- GI50 [1]: 0.933 µM
- LC50 [1]: 8.91 µM
- TGI [1]: 2.95 µM
- GI50 (SNB-19): 2.45 µM
- CC50 (SNB-19): > 100 µM
- TGI (SNB-19): > 100 µM
- GI50 (U-251): 0.603 µM
- CC50 (U-251): > 100 µM
- TGI (U-251): > 100 µM
- GI50 (ACHN): 7.24 µM
- LC50 (concentration killing 50% of cells) (ACHN): > 100 µM
- TGI (ACHN): > 100 µM
- GI50 (HOP-92): 0.724 µM
- CC50 (HOP-92): > 100 µM
- TGI (HOP-92): 8.71 µM
- GI50 [2]: 0.724 µM
- CC50 [2]: > 100 µM
- TGI [2]: 4.47 µM
- GI50 (A498): 1.2 µM
- CC50 (A498): > 100 µM
- TGI (A498): 9.77 µM
- GI50 (A549): 2.57 µM
- CC50 (A549): > 100 µM
- TGI (A549): > 100 µM
- GI50 (Malme-3M): 2.95 µM
- CC50 (Malme-3M): > 100 µM
- TGI (Malme-3M): 61.7 µM
- GI50 [3]: 15.1 µM
- CC50 [3]: > 100 µM
- TGI [3]: > 100 µM
- GI50 (NCI-H522): 2.63 µM
- CC50 (NCI-H522): > 100 µM
- TGI (NCI-H522): 16.6 µM
- GI50 (SN12C): 60.3 µM
- LC50 (SN12C): > 100 µM
- TGI (SN12C): > 100 µM

SMILES: COc1cc(/C=C/c2cc(OC)c3cc[nH]c3c2)cc2c1O[C@]1(C)CC[C@@H](O)C(C)(C)[C@H]1C2
- GI50 (RPMI-8226): 0.0282 µM
- CC50 (RPMI-8226): > 100 µM
- TGI (RPMI-8226): 0.0851 µM
- GI50 (NCI-H322M): 3.55 µM
- CC50 (NCI-H322M): > 100 µM
- TGI (NCI-H322M): 37.2 µM
- GI50 [1]: 0.186 µM
- LC50 [1]: > 100 µM
- TGI [1]: 0.977 µM
- GI50 (SNB-19): 0.676 µM
- CC50 (SNB-19): > 100 µM
- TGI (SNB-19): 7.08 µM
- GI50 (U-251): 0.331 µM
- CC50 (U-251): 31.6 µM
- TGI (U-251): 3.63 µM
- GI50 [4]: 0.0513 µM
- LC50 [4]: > 100 µM
- TGI [4]: 0.776 µM
- GI50 (ACHN): 0.575 µM
- LC50 (concentration killing 50% of cells) (ACHN): > 100 µM
- TGI (ACHN): 6.92 µM
- GI50 [2]: 0.537 µM
- CC50 [2]: > 100 µM
- TGI [2]: 6.03 µM
- GI50 (A498): 0.245 µM
- TGI (A498): 0.813 µM
- GI50 (A549): 0.871 µM
- CC50 (A549): > 100 µM
- TGI (A549): 17.8 µM
- GI50 (SW-620): 0.309 µM
- CC50 (SW-620): 5.5 µM
- TGI (SW-620): 1.35 µM
- GI50 (Malme-3M): 0.575 µM
- CC50 (Malme-3M): > 100 µM
- TGI (Malme-3M): 4.9 µM
- GI50 (SK-MEL-28): 0.209 µM
- TGI (SK-MEL-28): 0.776 µM
- GI50 [3]: 1 µM
- CC50 [3]: > 100 µM
- TGI [3]: 6.03 µM
- GI50 (NCI-H522): 0.708 µM
- CC50 (NCI-H522): > 100 µM
- TGI (NCI-H522): 2.88 µM
- GI50 (SN12C): 6.17 µM
- LC50 (SN12C): > 100 µM
- TGI (SN12C): 51.3 µM

SMILES: COc1cc(/C=C/c2cc(O)c3ccn(C)c3c2)cc2c1O[C@]1(C)CC[C@@H](O)C(C)(C)[C@H]1C2
- GI50 (RPMI-8226): 0.0708 µM
- CC50 (RPMI-8226): > 100 µM
- TGI (RPMI-8226): 1.62 µM
- GI50 (NCI-H322M): 12.9 µM
- CC50 (NCI-H322M): > 100 µM
- TGI (NCI-H322M): > 100 µM
- GI50 [1]: 0.437 µM
- LC50 [1]: > 100 µM
- TGI [1]: 7.24 µM
- GI50 (SNB-19): 1.45 µM
- CC50 (SNB-19): > 100 µM
- TGI (SNB-19): > 100 µM
- GI50 (U-251): 0.417 µM
- CC50 (U-251): > 100 µM
- TGI (U-251): 63.1 µM
- GI50 [4]: 0.141 µM
- LC50 [4]: > 100 µM
- TGI [4]: 20.4 µM
- GI50 (ACHN): 0.776 µM
- LC50 (concentration killing 50% of cells) (ACHN): > 100 µM
- TGI (ACHN): 55 µM
- GI50 (HOP-92): 0.525 µM
- CC50 (HOP-92): > 100 µM
- TGI (HOP-92): 5.62 µM
- GI50 [2]: 4.27 µM
- CC50 [2]: > 100 µM
- TGI [2]: 85.1 µM
- GI50 (A498): 6.03 µM
- CC50 (A498): 89.1 µM
- TGI (A498): 38.9 µM
- GI50 (A549): 4.9 µM
- CC50 (A549): > 100 µM
- TGI (A549): 64.6 µM
- GI50 (SW-620): 1.02 µM
- CC50 (SW-620): > 100 µM
- TGI (SW-620): 3.24 µM
- GI50 (Malme-3M): 0.309 µM
- CC50 (Malme-3M): > 100 µM
- TGI (Malme-3M): 49 µM
- GI50 (SK-MEL-28): 0.832 µM
- CC50 (SK-MEL-28): > 100 µM
- TGI (SK-MEL-28): 16.2 µM
- GI50 [3]: 12.3 µM
- CC50 [3]: > 100 µM
- TGI [3]: 77.6 µM
- GI50 (NCI-H522): 1.45 µM
- CC50 (NCI-H522): > 100 µM
- TGI (NCI-H522): 4.37 µM
- GI50 (SN12C): 6.92 µM
- LC50 (SN12C): > 100 µM
- TGI (SN12C): 91.2 µM

SMILES: COc1cc(/C=C/c2cc(O)c3c(c2)C[C@@H]2C(C)(C)[C@H](O)CC[C@@]2(C)O3)cc2c1ccn2C
- GI50 (NCI-H322M): 13.2 µM
- CC50 (NCI-H322M): 60.3 µM
- TGI (NCI-H322M): 28.2 µM
- GI50 [1]: 0.0813 µM
- LC50 [1]: 32.4 µM
- TGI [1]: 2.95 µM
- GI50 (SNB-19): 0.0141 µM
- CC50 (SNB-19): 41.7 µM
- TGI (SNB-19): 13.8 µM
- GI50 (U-251): 0.141 µM
- CC50 (U-251): 43.7 µM
- TGI (U-251): 15.5 µM
- GI50 [4]: 0.0229 µM
- LC50 [4]: 89.1 µM
- TGI [4]: 3.55 µM
- GI50 (ACHN): 1.23 µM
- LC50 (concentration killing 50% of cells) (ACHN): 50.1 µM
- TGI (ACHN): 17.8 µM
- GI50 (HOP-92): 0.955 µM
- CC50 (HOP-92): 89.1 µM
- TGI (HOP-92): 12.6 µM
- GI50 [2]: 4.07 µM
- CC50 [2]: 64.6 µM
- TGI [2]: 22.9 µM
- GI50 (A498): 0.0437 µM
- CC50 (A498): 53.7 µM
- TGI (A498): 9.33 µM
- GI50 (A549): 9.55 µM
- CC50 (A549): 58.9 µM
- TGI (A549): 23.4 µM
- CC50 (SW-620): 18.6 µM
- GI50 (SK-MEL-28): 0.145 µM
- CC50 (SK-MEL-28): 45.7 µM
- TGI (SK-MEL-28): 17.4 µM
- GI50 [3]: 11.2 µM
- CC50 [3]: 53.7 µM
- TGI [3]: 21.9 µM
- GI50 (NCI-H522): 5.89 µM
- GI50 (SN12C): 10.5 µM
- LC50 (SN12C): 52.5 µM
- TGI (SN12C): 23.4 µM
